The source made the active and inactive calls. No cut-off for these calls is given here.
Legend:
[1] = tested on: Mus musculus; assay: Anticonvulsant activity in CF1 albino mouse assessed as protection against maximal electroshock-induced seizures at 60 mg/kg, ip; format: functional, organism-based; parameters: dose 60 mg/kg
In short: (§1)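 Adult male CF no. 1 albino mice (18-25 g). Test compound suspended in 0.5% methylcellulose and given intraperitoneally at 0.01 mL/g body weight. Maximal electroshock challenge at the stated time. Read-out is the number of animals protected over the number tested; neurotoxicity is scored in parallel.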

[2] = tested on: Mus musculus; assay: Anticonvulsant activity in CF1 albino mouse assessed as protection against maximal electroshock-induced seizures at 400 mg/kg, ip; format: functional, organism-based; parameters: dose 400 mg/kg; in short: as §1
[3] = tested on: Mus musculus; assay: Anticonvulsant activity in CF1 albino mouse assessed as protection against maximal electroshock-induced seizures at 150 mg/kg, ip after 0.5 hrs; format: functional, organism-based; parameters: dose 150 mg/kg; in short: as §1
[4] = tested on: Mus musculus; assay: Anticonvulsant activity in ip dosed CF1 albino mouse assessed as protection against scMet-induced seizures; format: functional
In short: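 Adult male CF no. 1 albino mice (18-25 g) dosed ip with compound suspended in 0.5% methylcellulose (0.01 mL/g body weight). Seizures were induced by subcutaneous pentylenetetrazol, given as a 0.85% solution in 0.9% saline. ED50 was found by varying the dose to give 3-4 points between 0% and 100% protection, then probit analysis with 95% confidence intervals.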

[5] = organism: Mus musculus; assay: Protective index, ratio of TD50 for CF1 albino mouse to ED50 for scMet-induced CF1 albino seizure mouse model; format: functional
In short: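 Ratio of TD50 to ED50 (MES or scMet) in male CF no. 1 mice (18-25 g) given ip doses in 0.5% methylcellulose. TD50 comes from minimal motor impairment: the dose was varied until four points lay between no impairment and all animals impaired. Both TD50 and ED50 were derived by probit analysis with 95% confidence intervals.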

[6] = tested on: Mus musculus; assay: Anticonvulsant activity in CF1 albino mouse assessed as protection against maximal electroshock-induced seizures at 100 mg/kg, ip after 0.5 hrs; format: functional, organism-based; parameters: dose 100 mg/kg; in short: as §1
[7] = tested on: Mus musculus; assay: Anticonvulsant activity in CF1 albino mouse assessed as protection against scMet-induced seizures at 300 mg/kg, ip after 4 hrs; format: functional, organism-based; parameters: dose 300 mg/kg
In short: (§2)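 Adult male CF no. 1 albino mice (18-25 g) dosed intraperitoneally with compound suspended in 0.5% methylcellulose (0.01 mL/g). Convulsant challenge given subcutaneously as a 0.85% pentylenetetrazol solution in 0.9% saline. Read-out is animals protected over animals tested, with neurotoxicity scored in parallel.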

[8] = tested on: Mus musculus; assay: Neurotoxicity in CF1 albino mouse at 30 mg/kg, ip after 4 hrs; format: toxicity, organism-based; parameters: dose 30 mg/kg, route intraperitoneal; conditions: in vivo
In short: (§3)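 Male CF no. 1 albino mice (18-25 g) received a single ip dose as a suspension in 0.5% methylcellulose. The read-out was the number of animals showing neurotoxicity (minimal motor impairment) over the number tested.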

[9] = tested on: Mus musculus; assay: Anticonvulsant activity in CF1 albino mouse assessed as protection against maximal electroshock-induced seizures at 300 mg/kg, ip after 0.5 hrs; format: functional, organism-based; parameters: dose 300 mg/kg; in short: as §1
[10] = tested on: Mus musculus; assay: Anticonvulsant activity in CF1 albino mouse assessed as protection against scMet-induced seizures at 100 mg/kg, ip after 4 hrs; format: functional, organism-based; parameters: dose 100 mg/kg; in short: as §2
[11] = tested on: Mus musculus; assay: Anticonvulsant activity in CF1 albino mouse assessed as protection against maximal electroshock-induced seizures at 300 mg/kg, ip after 4 hrs; format: functional, organism-based; parameters: dose 300 mg/kg; in short: as §1
[12] = tested on: Mus musculus; assay: Neurotoxicity in CF1 albino mouse at 100 mg/kg, ip after 4 hrs; format: toxicity, organism-based; parameters: dose 100 mg/kg, route intraperitoneal; conditions: in vivo; in short: as §3
[13] = tested on: Mus musculus; assay: Neurotoxicity in CF1 albino mouse at 300 mg/kg, ip after 4 hrs; format: toxicity, organism-based; parameters: dose 300 mg/kg, route intraperitoneal; conditions: in vivo; in short: as §3
[14] = tested on: Rattus norvegicus; assay: Anticonvulsant activity in albino Sprague-Dawley rat assessed as protection against scMet-induced seizures at 50 mg/kg, po after 2 hrs; format: functional
In short: (§4)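 Male Sprague-Dawley albino rats (100-150 g) were given the compound orally as a suspension in 0.5% methylcellulose. Seizures were induced by subcutaneous pentylenetetrazol, dissolved in 0.9% saline as a 2.82% solution. The read-out was animals protected over animals tested.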

[15] = tested on: Rattus norvegicus; assay: Anticonvulsant activity in albino Sprague-Dawley rat assessed as protection against scMet-induced seizures at 50 mg/kg, po after 1 hr; format: functional; in short: as §4
[16] = tested on: Mus musculus; assay: Neurotoxicity in CF1 albino mouse at 30 mg/kg, ip after 0.5 hrs; format: toxicity, organism-based; parameters: dose 30 mg/kg, route intraperitoneal; conditions: in vivo; in short: as §3
[17] = tested on: Mus musculus; assay: Neurotoxicity in CF1 albino mouse at 300 mg/kg, ip after 0.5 hrs; format: toxicity, organism-based; parameters: dose 300 mg/kg, route intraperitoneal; conditions: in vivo; in short: as §3
[18] = tested on: Mus musculus; assay: Anticonvulsant activity in CF1 albino mouse assessed as protection against maximal electroshock-induced seizures at 30 mg/kg, ip after 4 hrs; format: functional, organism-based; parameters: dose 30 mg/kg; in short: as §1
[19] = tested on: Rattus norvegicus; assay: Anticonvulsant activity in albino Sprague-Dawley rat assessed as protection against maximal electroshock-induced seizures at 50 mg/kg, po after 2 hrs; format: functional
In short: (§5)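 Adult male Sprague-Dawley albino rats (100-150 g) dosed orally with compound suspended in 0.5% methylcellulose (0.04 mL per 10 g). Maximal electroshock challenge at the stated time. Protection is scored in 25% steps as the fraction of animals protected, with neurotoxicity recorded in parallel.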

[20] = tested on: Mus musculus; assay: Neurotoxicity in CF1 albino mouse at 100 mg/kg, ip after 0.5 hrs; format: toxicity, organism-based; parameters: dose 100 mg/kg, route intraperitoneal; conditions: in vivo; in short: as §3
[21] = tested on: Rattus norvegicus; assay: Anticonvulsant activity in albino Sprague-Dawley rat assessed as protection against maximal electroshock-induced seizures at 50 mg/kg, po after 30 mins; format: functional; in short: as §5
[22] = tested on: Rattus norvegicus; assay: Neurotoxicity in albino Sprague-Dawley rat at 50 mg/kg, po; format: toxicity, organism-based; parameters: dose 50 mg/kg, route oral; conditions: in vivo
In short: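 Neurotoxicity was scored in male Sprague-Dawley albino rats (100-150 g) dosed orally with a suspension in 0.5% methylcellulose. The read-out was the fraction of animals showing neurotoxicity (minimal motor impairment).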

[23] = tested on: Mus musculus; assay: Anticonvulsant activity in CF1 albino mouse assessed as protection against scMet-induced seizures at 100 mg/kg, ip after 0.5 hrs; format: functional, organism-based; parameters: dose 100 mg/kg; in short: as §2
[24] = tested on: Rattus norvegicus; assay: Anticonvulsant activity in albino Sprague-Dawley rat assessed as protection against scMet-induced seizures at 50 mg/kg, po after 4 hrs; format: functional; in short: as §4
[25] = tested on: Rattus norvegicus; assay: Anticonvulsant activity in albino Sprague-Dawley rat assessed as protection against maximal electroshock-induced seizures at 50 mg/kg, po after 15 mins; format: functional; in short: as §5
[26] = tested on: Mus musculus; assay: Anticonvulsant activity in CF1 albino mouse assessed as protection against scMet-induced seizures at 30 mg/kg, ip after 4 hrs; format: functional, organism-based; parameters: dose 30 mg/kg; in short: as §2
[27] = tested on: Rattus norvegicus; assay: Anticonvulsant activity in albino Sprague-Dawley rat assessed as protection against maximal electroshock-induced seizures at 50 mg/kg, po after 1 hr; format: functional; in short: as §5
[28] = tested on: Mus musculus; assay: Anticonvulsant activity in CF1 albino mouse assessed as protection against maximal electroshock-induced seizures at 100 mg/kg, ip after 4 hrs; format: functional, organism-based; parameters: dose 100 mg/kg; in short: as §1
[29] = tested on: Mus musculus; assay: Anticonvulsant activity in CF1 albino mouse assessed as protection against scMet-induced seizures at 300 mg/kg, ip after 0.5 hrs; format: functional, organism-based; parameters: dose 300 mg/kg; in short: as §2
[30] = tested on: Rattus norvegicus; assay: Anticonvulsant activity in albino Sprague-Dawley rat assessed as protection against maximal electroshock-induced seizures at 50 mg/kg, po after 4 hrs; format: functional, organism-based; parameters: dose 50 mg/kg; in short: as §5
[31] = tested on: Rattus norvegicus; assay: Anticonvulsant activity in albino Sprague-Dawley rat assessed as protection against scMet-induced seizures at 50 mg/kg, po after 15 mins; format: functional; in short: as §4
[32] = tested on: Rattus norvegicus; assay: Anticonvulsant activity in albino Sprague-Dawley rat assessed as protection against scMet-induced seizures at 50 mg/kg, po after 30 mins; format: functional; in short: as §4
[33] = tested on: Mus musculus; assay: Anticonvulsant activity in CF1 albino mouse assessed as protection against maximal electroshock-induced seizures at 30 mg/kg, ip after 0.5 hrs; format: functional, organism-based; parameters: dose 30 mg/kg; in short: as §1
[34] = tested on: Mus musculus; assay: Anticonvulsant activity in CF1 albino mouse assessed as protection against scMet-induced seizures at 30 mg/kg, ip after 0.5 hrs; format: functional, organism-based; parameters: dose 30 mg/kg; in short: as §2

Structure (SMILES) | Activity [6] | Activity [7] | Activity [9] | Activity [10] | Activity [11] | Activity [12] | Activity [13] | Activity [14] | Activity [15] | Activity [17] | Activity [18] | Activity [22] | Activity [23] | Activity [24] | Activity [26] | Activity [28] | Activity [29] | Activity [32] | Activity [33] | Activity [34] | further results
CCCC(F)(CCC)C(N)=O | – | – | – | – | – | – | – | – | – | – | – | – | – | – | – | – | – | – | – | – | Activity [1]: inactive; Activity [2]: Active; Activity [3]: inactive; ED50 [4]: 23 mg/kg; PI [5]: 3.8
CC1(C)C(C)(C)C1(C)C(N)=O | Non-toxic | Non-toxic | Toxic | Non-toxic | Non-toxic | Non-toxic | Non-toxic | 25% | 25% | Toxic | Non-toxic | Not Active | Non-toxic | inactive | Non-toxic | Non-toxic | Toxic | inactive | Non-toxic | Non-toxic | Activity [8]: Non-toxic; Activity [16]: Non-toxic; Activity [19]: inactive; Activity [20]: Non-toxic; Activity [21]: inactive; Activity [25]: inactive; Activity [27]: inactive; Activity [30]: inactive; Activity [31]: inactive
CNC(=O)C1(F)C(C)(C)C1(C)C | Non-toxic | Non-toxic | Toxic | Non-toxic | Non-toxic | Non-toxic | Non-toxic | inactive | inactive | Toxic | Non-toxic | 100% | Toxic | inactive | Non-toxic | Non-toxic | Non-toxic | inactive | Non-toxic | Non-toxic | Activity [31]: inactive
CC1(C)C(C)(C)C1(F)C(=O)O | Non-toxic | Non-toxic | Non-toxic | Non-toxic | Non-toxic | Non-toxic | Non-toxic | inactive | inactive | Toxic | Non-toxic | Not Active | Non-toxic | inactive | Non-toxic | Non-toxic | Toxic | inactive | Non-toxic | Non-toxic | Activity [8]: Non-toxic; Activity [16]: Non-toxic; Activity [19]: inactive; Activity [21]: inactive; Activity [25]: inactive; Activity [27]: inactive; Activity [30]: inactive

Reference: ChEMBL document CHEMBL1153988 (J Med Chem, 2009)
